ChEMBL document CHEMBL4138132, “Design, synthesis and biological evaluation of substituted aminopyridazin-3(2H)-ones as G0/G1-phase arresting agents with apoptosis-inducing activities” (Eur J Med Chem, 2017)

What was measured:
K562 = assay: Antiproliferative activity against human K562 cells after 48 hrs by MTT assay; assay type: functional; settings: K562, 48 h
In short: (§1)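 MTT read-out after 48 h incubation. GI50 taken as the concentration giving 50% growth inhibition relative to untreated controls. Fluorouracil served as positive control.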

SH-SY5Y [1] = assay: Antiproliferative activity against human SH-SY5Y cells after 48 hrs by MTT assay; assay type: functional; in short: as §1
AGS = assay: Antiproliferative activity against human AGS cells after 48 hrs by MTT assay; assay type: functional; in short: as §1
[2] = Inhibition of PDE4 (unknown origin) using FAM-Cyclic-3',5'-AMP as substrate after 1 hr by fluorescence polarization assay; parameters: species or system Homo sapiens
In short: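 Each compound was tested at nine concentrations spanning 10^-8 to 10^-4 M, with rolipram as positive control. IC50 was obtained by nonlinear regression of the inhibition curves.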

SH-SY5Y [3] = assay: Cell cycle arrest in human SH-SY5Y cells assessed as accumulation at G0/G1 phase at 5 uM after 48 hrs by propidium iodide staining based flow cytometry (reference value: 47.67 +/- 1.1%); assay type: functional
SH-SY5Y [4] = assay: Cell cycle arrest in human SH-SY5Y cells assessed as accumulation at S-phase at 5 uM after 48 hrs by propidium iodide staining based flow cytometry (reference value: 40.2 +/- 1.8%); assay type: functional
SH-SY5Y [5] = assay: Cell cycle arrest in human SH-SY5Y cells assessed as accumulation at G2/M-phase at 5 uM after 48 hrs by propidium iodide staining based flow cytometry (reference value: 12.13 +/- 0.7%); assay type: functional
SH-SY5Y [6] = assay: Cell cycle arrest in human SH-SY5Y cells assessed as accumulation at G0/G1 phase at 10 uM after 48 hrs by propidium iodide staining based flow cytometry (reference value: 47.67 +/- 1.1%); assay type: functional
SH-SY5Y [7] = assay: Cell cycle arrest in human SH-SY5Y cells assessed as accumulation at S-phase at 10 uM after 48 hrs by propidium iodide staining based flow cytometry (reference value: 40.2 +/- 1.8%); assay type: functional
SH-SY5Y [8] = assay: Cell cycle arrest in human SH-SY5Y cells assessed as accumulation at G2/M-phase at 10 uM after 48 hrs by propidium iodide staining based flow cytometry (reference value: 12.13 +/- 0.7%); assay type: functional
SH-SY5Y [9] = assay: Cell cycle arrest in human SH-SY5Y cells assessed as accumulation at G0/G1 phase at 20 uM after 48 hrs by propidium iodide staining based flow cytometry (reference value: 47.67 +/- 1.1%); assay type: functional
SH-SY5Y [10] = assay: Cell cycle arrest in human SH-SY5Y cells assessed as accumulation at S-phase at 20 uM after 48 hrs by propidium iodide staining based flow cytometry (reference value: 40.2 +/- 1.8%); assay type: functional
SH-SY5Y [11] = assay: Cell cycle arrest in human SH-SY5Y cells assessed as accumulation at G2/M-phase at 20 uM after 48 hrs by propidium iodide staining based flow cytometry (reference value: 12.13 +/- 0.7%); assay type: functional
SH-SY5Y [12] = assay: Cell cycle arrest in human SH-SY5Y cells assessed as accumulation at G0/G1-phase after 48 hrs by propidium iodide staining based flow cytometry; assay type: functional
SH-SY5Y [13] = assay: Induction of apoptosis in human SH-SY5Y cells assessed as live cells at 10 uM after 48 hrs by Annexin V-FITC/propidium iodide staining based flow cytometry (reference value: 89.95%); assay type: functional
In short: (§2)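 SH-SY5Y cells treated 48 h at 10 or 20 µM, then stained with Annexin V-FITC and propidium iodide and analysed by flow cytometry. Quadrants were scored as live, early apoptotic, late apoptotic and necrotic. DMSO served as control. Values are means of three independent experiments. Significance was tested versus control.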

SH-SY5Y [14] = assay: Induction of apoptosis in human SH-SY5Y cells assessed as early apoptotic cells at 10 uM after 48 hrs by Annexin V-FITC/propidium iodide staining based flow cytometry (reference value: 1.3%); assay type: functional; in short: as §2
SH-SY5Y [15] = assay: Induction of apoptosis in human SH-SY5Y cells assessed as late apoptotic cells at 10 uM after 48 hrs by Annexin V-FITC/propidium iodide staining based flow cytometry (reference value: 3.68%); assay type: functional; in short: as §2
SH-SY5Y [16] = assay: Induction of apoptosis in human SH-SY5Y cells assessed as necrotic cells at 10 uM after 48 hrs by Annexin V-FITC/propidium iodide staining based flow cytometry (reference value: 5.06%); assay type: functional; in short: as §2
SH-SY5Y [17] = assay: Induction of apoptosis in human SH-SY5Y cells assessed as live cells at 20 uM after 48 hrs by Annexin V-FITC/propidium iodide staining based flow cytometry (reference value: 89.95%); assay type: functional; in short: as §2
SH-SY5Y [18] = assay: Induction of apoptosis in human SH-SY5Y cells assessed as early apoptotic cells at 20 uM after 48 hrs by Annexin V-FITC/propidium iodide staining based flow cytometry (reference value: 1.3%); assay type: functional; in short: as §2
SH-SY5Y [19] = assay: Induction of apoptosis in human SH-SY5Y cells assessed as late apoptotic cells at 20 uM after 48 hrs by Annexin V-FITC/propidium iodide staining based flow cytometry (reference value: 3.68%); assay type: functional; in short: as §2
SH-SY5Y [20] = assay: Induction of apoptosis in human SH-SY5Y cells assessed as necrotic cells at 20 uM after 48 hrs by Annexin V-FITC/propidium iodide staining based flow cytometry (reference value: 5.06%); assay type: functional; in short: as §2
SH-SY5Y [21] = assay: Induction of apoptosis in human SH-SY5Y cells assessed as increase in late apoptotic cells after 48 hrs by Annexin V-FITC/propidium iodide staining based flow cytometry; assay type: functional, cell-based; in short: as §2

Structure (SMILES) | GI50 (K562) [µM] | GI50 (SH-SY5Y [1]) [µM] | GI50 (AGS) [µM] | IC50 [2] [µM] | further results
COc1ccccc1OCCNc1cnn(Cc2ccc(OC(F)F)c(OCC3CC3)c2)c(=O)c1Cl | 67.6 | > 100 | > 100 | > 100 | 
COc1ccccc1OCCNc1cnn(Cc2ccc(OC(F)F)c(OC3CCCC3)c2)c(=O)c1Cl | > 100 | > 100 | > 100 | 39.1 | 
COc1ccccc1OCCNc1ccc(=O)n(Cc2ccc(OC)c(OC3CCCC3)c2)n1 | 28 | > 100 | > 100 | > 100 | 
O=c1[nH]cc(F)c(=O)[nH]1 [FLUOROURACIL] | 18.5 | 11.9 | 24.6 |  | 
COc1ccc(Cn2nc(NCCOc3ccccc3OC)ccc2=O)cc1Br | > 100 | > 100 | > 100 | 44 | 
COc1ccccc1OCCNc1ccc(=O)n(Cc2ccc(OC(F)F)c(OC3CCCC3)c2)n1 | 9.1 | 9.3 | 23.6 | 12.2 | Activity (SH-SY5Y [3]): 53.22%; Activity (SH-SY5Y [4]): 36.44%; Activity (SH-SY5Y [5]): 10.34%; Activity (SH-SY5Y [6]): 62.1%; Activity (SH-SY5Y [7]): 30.16%; Activity (SH-SY5Y [8]): 7.74%; Activity (SH-SY5Y [9]): 63.55%; Activity (SH-SY5Y [10]): 29.58%; Activity (SH-SY5Y [11]): 6.87%; Activity (SH-SY5Y [12]): Dose-dependent effect; Activity (SH-SY5Y [13]): 84.34%; Activity (SH-SY5Y [14]): 3.12%; Activity (SH-SY5Y [15]): 8.05%; Activity (SH-SY5Y [16]): 4.48%; Activity (SH-SY5Y [17]): 64.46%; Activity (SH-SY5Y [18]): 8.82%; Activity (SH-SY5Y [19]): 18.54%; Activity (SH-SY5Y [20]): 8.18%; Activity (SH-SY5Y [21]): Dose-dependent effect
COc1ccccc1OCCNc1cnn(Cc2ccc(OC)c(-c3cccc(Cl)c3)c2)c(=O)c1Cl | > 100 | > 100 | > 100 | > 100 | 
COc1ccccc1OCCNc1ccc(=O)n(Cc2ccc(OC)c(OCC3CC3)c2)n1 | 16.6 | 10.5 | 45.8 | > 100 | 
COc1ccccc1OCCNc1cnn(Cc2ccc(OC)c(OCC3CC3)c2)c(=O)c1Cl | > 100 | 37.9 | > 100 | 45.2 | 
COc1ccccc1OCCNc1ccc(=O)n(Cc2ccc(OC(F)F)c(OCC3CC3)c2)n1 | 60.9 | 6.3 | 24.4 | 15.3 | Activity (SH-SY5Y [3]): 52.15%; Activity (SH-SY5Y [4]): 34.87%; Activity (SH-SY5Y [5]): 12.98%; Activity (SH-SY5Y [6]): 55.6%; Activity (SH-SY5Y [7]): 33.81%; Activity (SH-SY5Y [8]): 10.59%; Activity (SH-SY5Y [9]): 62.61%; Activity (SH-SY5Y [10]): 22.75%; Activity (SH-SY5Y [11]): 14.64%; Activity (SH-SY5Y [12]): Dose-dependent effect; Activity (SH-SY5Y [13]): 85.22%; Activity (SH-SY5Y [14]): 2.74%; Activity (SH-SY5Y [15]): 7.43%; Activity (SH-SY5Y [16]): 4.6%; Activity (SH-SY5Y [17]): 78.53%; Activity (SH-SY5Y [18]): 4.16%; Activity (SH-SY5Y [19]): 10.62%; Activity (SH-SY5Y [20]): 6.69%; Activity (SH-SY5Y [21]): Dose-dependent effect
COc1ccc(C2CNC(=O)C2)cc1OC1CCCC1 (stereo not given) [ROLIPRAM] |  |  |  | 0.5 | 
COc1ccccc1OCCNc1cnn(Cc2ccc(OC)c(OC3CCCC3)c2)c(=O)c1Cl | > 100 | 23.3 | > 100 | 21.5 | 
COc1ccc(Cn2nc(NCCOc3ccccc3OC)ccc2=O)cc1OC | > 100 | > 100 | > 100 | 66.9 | 
COc1ccc(Cn2ncc(NCCOc3ccccc3OC)c(Cl)c2=O)cc1OC | > 100 | 33.1 | > 100 | 73 | 
